Test results from ChEMBL document CHEMBL4229344 (Eur J Med Chem, 2018).
Activity calls are given as the source filed them. The rule behind the calls is not given here.

Legend:
[1] = biological target: Calcium/calmodulin-dependent protein kinase type 1B (Homo sapiens) (UniProt Q6P2M8); test: Binding affinity to wild-type human partial length CAMK1B (W9 to A311 residues) expressed in mammalian expression system assessed as residual binding level at 1 uM by Kinomescan method relative to control
[2] = biological target: Calcium/calmodulin-dependent protein kinase type II subunit delta (Homo sapiens) (UniProt Q13557); test: Binding affinity to wild-type human partial length CAMK2D (M1 to E329 residues) expressed in bacterial expression system assessed as residual binding level at 1 uM by Kinomescan method relative to control
[3] = biological target: Ephrin type-B receptor 3 (Homo sapiens) (UniProt P54753); test: Binding affinity to wild-type human partial length EPHB3 (Q599 to T928 residues) expressed in bacterial expression system assessed as residual binding level at 1 uM by Kinomescan method relative to control
Ephrin type-B receptor 3 (Homo sapiens), sequence (P54753 whole entry, the tested form may be a part): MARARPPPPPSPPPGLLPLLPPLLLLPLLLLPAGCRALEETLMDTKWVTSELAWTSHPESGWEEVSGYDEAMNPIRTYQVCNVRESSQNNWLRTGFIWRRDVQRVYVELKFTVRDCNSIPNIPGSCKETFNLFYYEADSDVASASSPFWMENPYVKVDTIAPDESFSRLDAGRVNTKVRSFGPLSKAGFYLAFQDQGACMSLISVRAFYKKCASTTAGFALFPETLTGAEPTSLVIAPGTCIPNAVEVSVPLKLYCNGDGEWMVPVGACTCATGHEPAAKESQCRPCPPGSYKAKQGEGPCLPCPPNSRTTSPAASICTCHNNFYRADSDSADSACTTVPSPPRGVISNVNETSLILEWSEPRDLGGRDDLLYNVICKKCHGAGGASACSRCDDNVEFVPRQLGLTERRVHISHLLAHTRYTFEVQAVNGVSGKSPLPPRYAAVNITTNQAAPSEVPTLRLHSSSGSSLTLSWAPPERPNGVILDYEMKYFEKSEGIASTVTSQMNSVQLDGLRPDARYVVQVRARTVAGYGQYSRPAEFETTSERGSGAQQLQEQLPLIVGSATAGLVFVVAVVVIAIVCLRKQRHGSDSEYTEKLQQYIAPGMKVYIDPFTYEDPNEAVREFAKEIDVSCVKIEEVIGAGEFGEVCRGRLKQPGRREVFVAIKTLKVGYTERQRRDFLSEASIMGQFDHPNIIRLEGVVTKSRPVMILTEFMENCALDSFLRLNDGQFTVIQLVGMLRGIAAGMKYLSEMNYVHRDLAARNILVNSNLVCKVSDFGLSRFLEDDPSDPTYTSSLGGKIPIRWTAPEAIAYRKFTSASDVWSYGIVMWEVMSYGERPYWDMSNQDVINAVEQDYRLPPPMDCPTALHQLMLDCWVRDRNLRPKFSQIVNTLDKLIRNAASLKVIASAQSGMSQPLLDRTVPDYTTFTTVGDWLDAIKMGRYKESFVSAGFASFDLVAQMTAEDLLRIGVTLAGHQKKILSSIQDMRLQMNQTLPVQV
How it was run: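 Kinome-wide competition binding screen against a panel of 468 purified kinases/mutants, with the test compound at a single concentration of 1 μM. Read-out is the relative binding activity of each kinase in the presence of compound.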

[4] = system: Receptor-type tyrosine-protein kinase FLT3 (Homo sapiens), P36888 [K663Q]; test: Binding affinity to human partial length FLT3 K663Q mutant (V592 to Y969 residues) expressed in bacterial expression system assessed as residual binding level at 1 uM by Kinomescan method relative to control
How it was run: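 Kinome-wide single-concentration binding screen (KINOMEscan) at 1 μM against a panel of 468 purified kinases and mutants. Read-out is relative binding of each kinase compared with control. Selectivity across the panel was summarised as an S(10) score.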

[5] = biological target: Homeodomain-interacting protein kinase 2 (Homo sapiens) (UniProt Q9H2X6); test: Binding affinity to wild-type human partial length HIPK2 (M153 to S564 residues) expressed in mammalian expression system assessed as residual binding level at 1 uM by Kinomescan method relative to control
Homeodomain-interacting protein kinase 2 (Homo sapiens), sequence (Q9H2X6 whole entry, looked up, the tested form may be a part): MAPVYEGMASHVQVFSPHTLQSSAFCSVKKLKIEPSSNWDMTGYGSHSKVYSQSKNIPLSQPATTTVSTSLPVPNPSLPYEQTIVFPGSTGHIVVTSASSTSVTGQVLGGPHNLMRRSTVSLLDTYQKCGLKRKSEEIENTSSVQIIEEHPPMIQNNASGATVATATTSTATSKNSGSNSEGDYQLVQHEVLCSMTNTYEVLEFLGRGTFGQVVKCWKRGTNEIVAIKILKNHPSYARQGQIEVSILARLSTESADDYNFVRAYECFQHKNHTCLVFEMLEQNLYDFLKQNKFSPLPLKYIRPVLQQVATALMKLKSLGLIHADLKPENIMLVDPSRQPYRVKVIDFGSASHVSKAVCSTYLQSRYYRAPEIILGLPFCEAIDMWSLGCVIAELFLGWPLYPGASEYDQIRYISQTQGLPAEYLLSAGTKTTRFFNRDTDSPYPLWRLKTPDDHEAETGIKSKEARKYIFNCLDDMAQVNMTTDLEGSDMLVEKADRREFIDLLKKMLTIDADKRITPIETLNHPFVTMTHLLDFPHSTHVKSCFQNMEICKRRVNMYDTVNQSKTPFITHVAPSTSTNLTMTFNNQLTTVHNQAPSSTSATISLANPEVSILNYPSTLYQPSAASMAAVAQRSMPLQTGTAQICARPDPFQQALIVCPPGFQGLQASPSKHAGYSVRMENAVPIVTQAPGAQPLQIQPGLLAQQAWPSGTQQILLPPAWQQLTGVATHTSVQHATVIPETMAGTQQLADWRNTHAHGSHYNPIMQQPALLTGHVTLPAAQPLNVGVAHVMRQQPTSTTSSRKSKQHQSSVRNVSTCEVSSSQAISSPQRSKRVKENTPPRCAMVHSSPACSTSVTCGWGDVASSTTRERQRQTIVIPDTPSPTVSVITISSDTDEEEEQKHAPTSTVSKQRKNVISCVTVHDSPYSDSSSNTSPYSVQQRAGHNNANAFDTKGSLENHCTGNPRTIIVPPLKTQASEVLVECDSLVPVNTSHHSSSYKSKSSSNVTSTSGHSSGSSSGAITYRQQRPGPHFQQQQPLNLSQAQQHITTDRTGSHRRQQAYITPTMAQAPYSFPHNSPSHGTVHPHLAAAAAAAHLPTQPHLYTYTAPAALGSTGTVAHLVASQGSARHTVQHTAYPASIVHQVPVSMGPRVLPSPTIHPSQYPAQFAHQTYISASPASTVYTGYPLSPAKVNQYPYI

[6] = biological target: Serine/threonine-protein kinase 38 (Homo sapiens) (UniProt Q15208); test: Binding affinity to wild-type human partial length NDR1 (N33 to E449 residues) expressed in mammalian expression system assessed as residual binding level at 1 uM by Kinomescan method relative to control
[7] = biological target: Mitogen-activated protein kinase kinase kinase 14 (Homo sapiens) (UniProt Q99558); test: Binding affinity to wild-type human partial length NIK (L318 to P947 residues) expressed in mammalian expression system assessed as residual binding level at 1 uM by Kinomescan method relative to control
How it was run: (§1)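 KINOMEscan competition binding against a panel of 468 purified kinases/mutants, compound tested at 1 μM; readout is relative binding activity versus control.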

[8] = biological target: Serine/threonine-protein kinase OSR1 (Homo sapiens) (UniProt O95747); test: Binding affinity to wild-type human full length OSR1 (M1 to S527 residues) expressed in mammalian expression system assessed as residual binding level at 1 uM by Kinomescan method relative to control
How it was run: (§2)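 Single-concentration KINOMEscan (DiscoverX) binding screen at 1 μM against a panel of 468 purified kinases and mutants. The read-out is binding relative to control.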

[9] = biological target: Cyclin-dependent kinase 16 (Homo sapiens) (UniProt Q00536); test: Binding affinity to wild-type human partial length PCTK1 (G160 to A474 residues) expressed in mammalian expression system assessed as residual binding level at 1 uM by Kinomescan method relative to control
Cyclin-dependent kinase 16 (Homo sapiens), sequence (Q00536 whole entry, the tested form may be a part): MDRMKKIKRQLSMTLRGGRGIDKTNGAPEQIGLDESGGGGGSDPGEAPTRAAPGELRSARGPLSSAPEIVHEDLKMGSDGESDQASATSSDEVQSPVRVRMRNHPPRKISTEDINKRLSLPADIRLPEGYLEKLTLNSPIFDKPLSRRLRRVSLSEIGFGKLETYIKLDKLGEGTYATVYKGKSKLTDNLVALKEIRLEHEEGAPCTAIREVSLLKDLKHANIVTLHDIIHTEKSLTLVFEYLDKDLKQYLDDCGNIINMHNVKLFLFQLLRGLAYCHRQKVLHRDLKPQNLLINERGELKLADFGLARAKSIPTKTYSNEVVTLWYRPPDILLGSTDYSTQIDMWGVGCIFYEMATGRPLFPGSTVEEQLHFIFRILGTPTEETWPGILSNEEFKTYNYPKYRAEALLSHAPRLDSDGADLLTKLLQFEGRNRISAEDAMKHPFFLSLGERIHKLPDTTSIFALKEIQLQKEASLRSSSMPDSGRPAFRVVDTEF

[10] = biological target: Cyclin-dependent kinase 14 (Homo sapiens) (UniProt O94921); test: Binding affinity to wild-type human full length PFTK1 (M1 to H451 residues) expressed in bacterial expression system assessed as residual binding level at 1 uM by Kinomescan method relative to control; how it was run: as §2
[11] = biological target: Phosphorylase b kinase gamma catalytic chain, skeletal muscle/heart isoform (Homo sapiens) (UniProt Q16816); test: Binding affinity to wild-type human full length PHKG1 (M1 to Y387 residues) expressed in bacterial expression system assessed as residual binding level at 1 uM by Kinomescan method relative to control
Phosphorylase b kinase gamma catalytic chain, skeletal muscle/heart isoform (Homo sapiens), sequence (Q16816 whole entry, looked up, the tested form may be a part, canonical isoform): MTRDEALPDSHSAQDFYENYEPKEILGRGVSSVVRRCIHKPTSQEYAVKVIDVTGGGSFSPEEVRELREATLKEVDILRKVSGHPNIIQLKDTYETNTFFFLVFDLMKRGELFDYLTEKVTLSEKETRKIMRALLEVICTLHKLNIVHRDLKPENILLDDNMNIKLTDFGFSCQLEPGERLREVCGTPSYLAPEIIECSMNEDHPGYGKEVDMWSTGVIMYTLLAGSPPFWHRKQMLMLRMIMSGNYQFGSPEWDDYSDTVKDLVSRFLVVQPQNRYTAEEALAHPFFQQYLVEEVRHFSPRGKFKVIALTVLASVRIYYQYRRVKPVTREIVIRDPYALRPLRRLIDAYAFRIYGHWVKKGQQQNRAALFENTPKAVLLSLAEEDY
How it was run: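 KINOMEscan competition binding against 468 purified kinases/mutants, test compound at 1 µM; residual binding relative to control.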

[12] = biological target: Serine/threonine-protein kinase pim-3 (Homo sapiens) (UniProt Q86V86); test: Binding affinity to wild-type human partial length PIM3 (G16 to A317 residues) expressed in bacterial expression system assessed as residual binding level at 1 uM by Kinomescan method relative to control
[13] = biological target: Protein kinase C delta type (Homo sapiens) (UniProt Q05655); test: Binding affinity to wild-type human partial length PRKCD (Q328 to D676 residues) expressed in bacterial expression system assessed as residual binding level at 1 uM by Kinomescan method relative to control; how it was run: as §1
Protein kinase C delta type (Homo sapiens), sequence (Q05655 whole entry, looked up, the tested form may be a part): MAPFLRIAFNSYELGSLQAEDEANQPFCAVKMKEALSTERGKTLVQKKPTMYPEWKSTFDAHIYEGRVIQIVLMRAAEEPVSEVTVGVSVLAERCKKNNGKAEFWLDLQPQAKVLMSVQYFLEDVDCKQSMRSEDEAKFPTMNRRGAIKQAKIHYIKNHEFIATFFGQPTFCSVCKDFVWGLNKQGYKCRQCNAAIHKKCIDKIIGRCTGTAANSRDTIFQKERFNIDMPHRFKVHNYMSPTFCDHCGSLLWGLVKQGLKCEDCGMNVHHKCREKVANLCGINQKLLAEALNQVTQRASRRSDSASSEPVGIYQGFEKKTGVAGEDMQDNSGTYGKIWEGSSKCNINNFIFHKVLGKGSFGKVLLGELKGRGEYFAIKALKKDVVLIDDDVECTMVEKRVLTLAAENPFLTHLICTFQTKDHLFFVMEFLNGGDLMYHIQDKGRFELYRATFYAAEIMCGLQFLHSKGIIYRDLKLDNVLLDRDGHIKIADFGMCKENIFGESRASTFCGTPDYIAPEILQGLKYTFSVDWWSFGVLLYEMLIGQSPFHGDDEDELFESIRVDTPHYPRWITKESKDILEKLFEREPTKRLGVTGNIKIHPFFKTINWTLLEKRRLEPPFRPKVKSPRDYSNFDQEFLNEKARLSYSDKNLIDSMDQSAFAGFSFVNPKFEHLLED

[14] = biological target: Serine/threonine-protein kinase RIO1 (Homo sapiens) (UniProt Q9BRS2); test: Binding affinity to wild-type human full length RIOK1 (M1 to K568 residues) expressed in bacterial expression system assessed as residual binding level at 1 uM by Kinomescan method relative to control; how it was run: as §2
[15] = biological target: Dual specificity protein kinase TTK (Homo sapiens) (UniProt P33981); test: Binding affinity to wild-type human partial length TTK (N505 to V798 residues) expressed in bacterial expression system assessed as residual binding level at 1 uM by Kinomescan method relative to control
Dual specificity protein kinase TTK (Homo sapiens), sequence (P33981 whole entry, the tested form may be a part): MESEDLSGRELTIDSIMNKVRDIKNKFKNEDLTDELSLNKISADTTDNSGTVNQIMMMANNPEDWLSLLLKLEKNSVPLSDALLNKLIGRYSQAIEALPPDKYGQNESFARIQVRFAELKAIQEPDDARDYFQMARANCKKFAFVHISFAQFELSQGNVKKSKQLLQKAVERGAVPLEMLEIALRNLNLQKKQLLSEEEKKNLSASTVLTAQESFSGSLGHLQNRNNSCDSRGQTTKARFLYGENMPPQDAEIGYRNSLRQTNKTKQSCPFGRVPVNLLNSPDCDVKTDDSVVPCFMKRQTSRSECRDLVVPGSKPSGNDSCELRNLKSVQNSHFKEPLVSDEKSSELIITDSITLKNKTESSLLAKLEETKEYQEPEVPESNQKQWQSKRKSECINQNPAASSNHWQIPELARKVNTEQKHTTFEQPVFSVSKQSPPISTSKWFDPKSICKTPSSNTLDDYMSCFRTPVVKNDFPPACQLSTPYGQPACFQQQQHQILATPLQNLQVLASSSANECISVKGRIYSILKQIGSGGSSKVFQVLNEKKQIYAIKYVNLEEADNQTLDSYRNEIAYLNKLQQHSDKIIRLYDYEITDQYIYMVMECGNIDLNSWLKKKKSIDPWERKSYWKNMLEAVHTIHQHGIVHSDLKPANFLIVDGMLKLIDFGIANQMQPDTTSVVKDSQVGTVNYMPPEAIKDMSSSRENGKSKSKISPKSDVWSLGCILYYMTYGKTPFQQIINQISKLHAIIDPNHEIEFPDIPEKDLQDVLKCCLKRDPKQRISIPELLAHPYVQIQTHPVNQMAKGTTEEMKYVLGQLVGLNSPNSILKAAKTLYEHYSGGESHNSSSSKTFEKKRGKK

[16] = AUC (0 to t) in Sprague-Dawley rat at 10 mg/kg, po; format: ADME, organism-based; conditions: in vivo
How it was run: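 Male Sprague-Dawley rats (6–8 weeks) fasted overnight, dosed IV or orally; compound dissolved in 5% DMSO/40% PEG400/55% saline (dosing solution 1 mg/mL). Blood (~0.2 mL) from jugular vein into heparin; IV sampling 1 min–8 h, oral 5 min–24 h. Plasma separated by centrifugation at 2–8 °C, stored at −80 °C until analysis.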

Homo sapiens = species: Homo sapiens; test: Selectivity index, ratio of IC50 for PDGFRbeta (unknown origin) by ADP-Glo kinase assay to IC50 for PDGFRalpha (unknown origin) by ADP-Glo kinase assay
NCI-H1703 = test: Antiproliferative activity against human NCI-H1703 cells after 72 hrs in presence of PDGF-AA by CellTiter-Glo or CCK-8 assay; format: functional; conditions: NCI-H1703, 72 h
How it was run: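 Cells in RPMI 1640 with 10% FBS at 37 °C, 5% CO2, seeded at 1–3 × 10^4 cells/mL with serial compound dilutions for 72 h. Viability read by CellTiter-Glo luminescence or CCK-8 absorbance (450/655 nm), normalized to DMSO control.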

[17] = Tmax in Sprague-Dawley rat at 10 mg/kg, po; format: ADME, organism-based; conditions: in vivo
How it was run: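 Male Sprague-Dawley rats, 6–8 weeks old and fasted overnight, dosed IV at 1 mg/kg or PO at 10 mg/kg. Formulation was 5% DMSO/40% PEG400/55% saline (1 mg/mL). Jugular blood collected on heparin from 1 min to 8 h (IV) or 5 min to 24 h (PO). Plasma separated by centrifugation at 2–8 °C and stored at −80 °C.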

[18] = biological target: Platelet-derived growth factor receptor alpha (Homo sapiens, UniProt P16234); test: Inhibition of PDGFRalpha autophosphorylation at Y754 residue in human EOL-1 cells up to 300 nM after 2 hrs by Western blot method; format: cell-based

Calcium/calmodulin-dependent protein kinase type 1B (Homo sapiens), sequence (Q6P2M8 whole entry, the tested form may be a part): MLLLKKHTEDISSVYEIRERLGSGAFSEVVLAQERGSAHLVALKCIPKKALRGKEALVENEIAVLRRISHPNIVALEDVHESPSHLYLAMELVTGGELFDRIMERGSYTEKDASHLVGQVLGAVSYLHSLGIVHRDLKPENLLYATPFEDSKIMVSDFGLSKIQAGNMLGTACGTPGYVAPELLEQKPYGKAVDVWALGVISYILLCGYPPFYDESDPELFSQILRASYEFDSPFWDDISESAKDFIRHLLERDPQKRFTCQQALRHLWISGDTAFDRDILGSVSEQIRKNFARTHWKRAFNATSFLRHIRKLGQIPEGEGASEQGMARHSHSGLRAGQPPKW

Cc1ccc(NC(=O)c2ccc(CN(CCN(C)C)C(=O)c3cccnc3)cc2)cc1Nc1nccc(-c2cccnc2)n1
Activity [1]: 90% | Activity [2]: 100% | Activity [3]: 94% | Activity [4]: 93% | Activity [5]: 100% | Activity [6]: 71% | Activity [7]: 82% | Activity [8]: 100% | Activity [9]: 100% | Activity [10]: 90% | Activity [11]: 94% | Activity [12]: 100% | Activity [13]: 87% | Activity [14]: 100% | Activity [15]: 81% | AUC(0-t) [16]: 103 ng·h/mL | Ratio IC50 (Homo sapiens): 46 | GI50 (NCI-H1703): 2.99 µM | Tmax [17]: 1.5 h | inhibition [18]: inactive
